From ChEMBL document CHEMBL5653631, “A Potent and Selective ULK1 Inhibitor Suppresses Autophagy and Sensitizes Cancer Cells to Nutrient Stress” (iScience, 2018) come the findings set out here.

The target in experiment [1] is Mitogen-activated protein kinase 10 (Homo sapiens) (UniProt P53779). Briefly: Inhibition of human recombinant JNK3 at 40 nM related to control ULK1.
Experiment [2] addresses Bone morphogenetic protein receptor type-1B (Homo sapiens) (UniProt O00238). Briefly: Inhibition of human recombinant BMPR1B at 40 nM in presence of ATP by radiometric assay relative to control. The method, boiled down:
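Part of a radiometric in vitro activity panel of 327 recombinant human kinases. Each kinase was tested in duplicate at one inhibitor concentration. Activity remaining was expressed as a percentage of the vehicle control, and percent inhibition was taken as 100 minus that value.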

Experiment [3] deals with T1, Serine/threonine-protein kinase 3 (Homo sapiens) (UniProt Q13188).
T1 sequence (whole entry): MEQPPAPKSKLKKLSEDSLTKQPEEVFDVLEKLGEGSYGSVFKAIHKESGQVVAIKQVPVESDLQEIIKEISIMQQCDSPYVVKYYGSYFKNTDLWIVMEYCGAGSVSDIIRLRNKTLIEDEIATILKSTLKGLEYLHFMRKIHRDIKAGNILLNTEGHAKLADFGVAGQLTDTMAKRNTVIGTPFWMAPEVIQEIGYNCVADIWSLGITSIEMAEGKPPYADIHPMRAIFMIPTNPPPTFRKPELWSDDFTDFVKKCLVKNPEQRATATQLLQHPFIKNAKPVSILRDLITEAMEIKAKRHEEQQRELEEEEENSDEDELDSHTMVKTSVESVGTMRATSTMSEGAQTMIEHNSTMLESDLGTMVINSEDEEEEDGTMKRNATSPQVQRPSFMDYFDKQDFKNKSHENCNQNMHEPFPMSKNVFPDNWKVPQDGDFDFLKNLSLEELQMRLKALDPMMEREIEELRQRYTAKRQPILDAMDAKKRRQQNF
The experiment is described as follows: Inhibition of human recombinant MST2 at 500 nM in presence of ATP by radiometric assay relative to control.

In experiment [4] the target is T2, Myotonin-protein kinase (Homo sapiens) (UniProt Q09013).
T2 sequence (whole entry): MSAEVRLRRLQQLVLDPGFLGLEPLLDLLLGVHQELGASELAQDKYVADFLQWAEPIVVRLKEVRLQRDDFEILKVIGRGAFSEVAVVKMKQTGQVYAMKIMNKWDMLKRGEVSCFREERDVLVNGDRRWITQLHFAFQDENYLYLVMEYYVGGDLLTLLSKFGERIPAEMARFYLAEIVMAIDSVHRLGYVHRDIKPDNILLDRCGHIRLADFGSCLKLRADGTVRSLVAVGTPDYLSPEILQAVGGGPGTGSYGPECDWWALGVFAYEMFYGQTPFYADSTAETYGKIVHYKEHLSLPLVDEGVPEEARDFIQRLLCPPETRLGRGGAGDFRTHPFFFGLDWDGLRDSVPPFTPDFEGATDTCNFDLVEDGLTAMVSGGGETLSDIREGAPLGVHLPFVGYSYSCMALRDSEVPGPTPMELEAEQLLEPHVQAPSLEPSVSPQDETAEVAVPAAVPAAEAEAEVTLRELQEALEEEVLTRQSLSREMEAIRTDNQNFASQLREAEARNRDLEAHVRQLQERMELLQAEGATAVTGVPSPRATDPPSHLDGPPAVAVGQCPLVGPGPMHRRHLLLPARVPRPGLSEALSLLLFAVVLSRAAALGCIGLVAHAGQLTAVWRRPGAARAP
The experiment is described as follows: Inhibition of human recombinant DMPK1 at 500 nM in presence of ATP by radiometric assay relative to control.

Experiment [5] concerns the target TGF-beta receptor type-2 (Homo sapiens) (UniProt P37173). Briefly: Inhibition of human recombinant TGFbR2 at 500 nM in presence of ATP by radiometric assay relative to control.
Experiment [6] deals with T3, Aurora kinase A (Homo sapiens) (UniProt O14965).
T3 sequence (whole entry): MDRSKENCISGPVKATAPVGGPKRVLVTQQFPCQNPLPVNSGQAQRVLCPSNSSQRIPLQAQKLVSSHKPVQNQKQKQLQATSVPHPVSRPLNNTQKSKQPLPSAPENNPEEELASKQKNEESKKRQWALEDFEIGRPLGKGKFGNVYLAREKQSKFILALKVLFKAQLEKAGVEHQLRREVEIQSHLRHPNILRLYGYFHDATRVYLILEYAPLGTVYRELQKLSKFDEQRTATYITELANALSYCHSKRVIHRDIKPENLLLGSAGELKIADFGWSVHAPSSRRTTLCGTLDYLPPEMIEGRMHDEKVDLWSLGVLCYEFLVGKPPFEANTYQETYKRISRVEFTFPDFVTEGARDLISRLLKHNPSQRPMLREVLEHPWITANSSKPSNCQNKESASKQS
Briefly: Inhibition of human recombinant AurA at 15 nM related to control ULK1. In outline:
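Panel of 327 recombinant human kinases, each assayed in vitro by radiometric activity assay in duplicate at a single inhibitor concentration per compound, chosen with reference to its ULK1 inhibition. Activity remaining was expressed as percent of vehicle control, and percent inhibition was calculated as 100 minus percent activity remaining.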

Experiment [7] addresses T4, Inhibitor of nuclear factor kappa-B kinase subunit alpha (Homo sapiens) (UniProt O15111).
T4 sequence (whole entry): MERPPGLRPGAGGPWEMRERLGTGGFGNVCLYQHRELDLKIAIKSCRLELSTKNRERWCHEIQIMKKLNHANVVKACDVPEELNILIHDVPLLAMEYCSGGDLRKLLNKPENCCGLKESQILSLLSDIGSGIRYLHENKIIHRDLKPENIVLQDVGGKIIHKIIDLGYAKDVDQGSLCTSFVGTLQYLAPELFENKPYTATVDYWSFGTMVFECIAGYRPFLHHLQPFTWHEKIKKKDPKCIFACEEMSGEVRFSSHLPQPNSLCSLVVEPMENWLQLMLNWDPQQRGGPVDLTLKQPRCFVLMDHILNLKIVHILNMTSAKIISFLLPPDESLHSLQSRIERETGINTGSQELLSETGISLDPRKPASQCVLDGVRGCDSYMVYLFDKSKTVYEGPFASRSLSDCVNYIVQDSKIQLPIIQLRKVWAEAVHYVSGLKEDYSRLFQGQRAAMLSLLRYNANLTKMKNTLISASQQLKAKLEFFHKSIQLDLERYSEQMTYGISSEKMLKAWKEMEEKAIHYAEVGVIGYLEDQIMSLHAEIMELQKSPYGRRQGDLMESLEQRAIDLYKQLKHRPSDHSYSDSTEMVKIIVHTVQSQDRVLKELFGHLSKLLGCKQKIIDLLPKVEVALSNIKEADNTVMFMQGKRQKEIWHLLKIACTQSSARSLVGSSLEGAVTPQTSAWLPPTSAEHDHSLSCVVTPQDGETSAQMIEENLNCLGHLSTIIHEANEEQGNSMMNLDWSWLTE
The experiment is described as follows: Inhibition of human recombinant IKKa at 15 nM related to control ULK1.

Experiment [8] concerns the target PAS domain-containing serine/threonine-protein kinase (Homo sapiens) (UniProt Q96RG2). The experiment is described as follows: Inhibition of human recombinant PASK at 15 nM in presence of ATP by radiometric assay relative to control.
In experiment [9] the target is Receptor tyrosine-protein kinase erbB-2 (Homo sapiens) (UniProt P04626). Briefly: Inhibition of human recombinant ErbB2 at 15 nM in presence of ATP by radiometric assay relative to control.
Chain of Receptor tyrosine-protein kinase erbB-2 (Homo sapiens) (P04626 whole entry): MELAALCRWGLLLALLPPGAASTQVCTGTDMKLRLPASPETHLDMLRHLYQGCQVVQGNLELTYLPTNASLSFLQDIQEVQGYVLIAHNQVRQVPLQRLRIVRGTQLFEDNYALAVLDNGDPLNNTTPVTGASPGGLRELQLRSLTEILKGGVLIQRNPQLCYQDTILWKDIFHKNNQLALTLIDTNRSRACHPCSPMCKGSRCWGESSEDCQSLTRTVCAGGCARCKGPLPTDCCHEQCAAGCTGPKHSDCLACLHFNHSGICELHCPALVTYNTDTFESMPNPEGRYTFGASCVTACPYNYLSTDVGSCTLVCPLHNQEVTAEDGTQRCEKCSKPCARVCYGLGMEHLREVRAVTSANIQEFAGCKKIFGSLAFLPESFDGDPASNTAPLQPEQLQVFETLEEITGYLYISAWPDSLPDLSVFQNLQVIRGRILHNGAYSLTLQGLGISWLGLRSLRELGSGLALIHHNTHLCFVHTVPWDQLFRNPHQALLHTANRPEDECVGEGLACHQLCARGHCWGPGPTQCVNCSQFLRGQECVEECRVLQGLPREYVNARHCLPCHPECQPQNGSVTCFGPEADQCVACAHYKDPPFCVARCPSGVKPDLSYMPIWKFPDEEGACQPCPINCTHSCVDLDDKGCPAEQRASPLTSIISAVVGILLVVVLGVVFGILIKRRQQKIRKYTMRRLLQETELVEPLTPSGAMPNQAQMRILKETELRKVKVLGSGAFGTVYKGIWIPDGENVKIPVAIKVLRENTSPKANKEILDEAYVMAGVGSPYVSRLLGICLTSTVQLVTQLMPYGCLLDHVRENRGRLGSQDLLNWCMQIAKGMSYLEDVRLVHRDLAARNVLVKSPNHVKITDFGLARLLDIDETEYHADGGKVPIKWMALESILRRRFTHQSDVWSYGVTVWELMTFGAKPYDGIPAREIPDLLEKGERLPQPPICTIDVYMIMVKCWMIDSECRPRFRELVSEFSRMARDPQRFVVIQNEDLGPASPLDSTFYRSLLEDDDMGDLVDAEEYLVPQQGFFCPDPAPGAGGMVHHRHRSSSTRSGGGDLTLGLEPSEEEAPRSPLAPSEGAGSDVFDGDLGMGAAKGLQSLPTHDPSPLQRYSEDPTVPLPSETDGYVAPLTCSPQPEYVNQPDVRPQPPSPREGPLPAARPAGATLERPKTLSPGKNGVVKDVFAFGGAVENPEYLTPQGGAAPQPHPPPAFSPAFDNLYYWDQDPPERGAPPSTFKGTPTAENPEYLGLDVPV

Chain of Bone morphogenetic protein receptor type-1B (Homo sapiens) (O00238 whole entry): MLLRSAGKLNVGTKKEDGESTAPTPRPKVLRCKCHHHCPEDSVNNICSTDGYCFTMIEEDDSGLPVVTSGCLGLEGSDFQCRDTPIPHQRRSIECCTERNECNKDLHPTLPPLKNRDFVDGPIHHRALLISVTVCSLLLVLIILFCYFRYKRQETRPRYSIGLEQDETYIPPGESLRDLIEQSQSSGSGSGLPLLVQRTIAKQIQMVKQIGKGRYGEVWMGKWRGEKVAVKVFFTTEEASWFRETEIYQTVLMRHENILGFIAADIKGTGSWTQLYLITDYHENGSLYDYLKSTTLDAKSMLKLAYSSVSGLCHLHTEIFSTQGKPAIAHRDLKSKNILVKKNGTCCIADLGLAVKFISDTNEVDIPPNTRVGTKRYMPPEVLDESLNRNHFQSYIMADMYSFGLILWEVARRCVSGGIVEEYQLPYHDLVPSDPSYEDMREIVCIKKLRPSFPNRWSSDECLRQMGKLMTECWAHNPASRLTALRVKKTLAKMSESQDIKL
Chain of PAS domain-containing serine/threonine-protein kinase (Homo sapiens) (Q96RG2 whole entry, the tested form may be a part): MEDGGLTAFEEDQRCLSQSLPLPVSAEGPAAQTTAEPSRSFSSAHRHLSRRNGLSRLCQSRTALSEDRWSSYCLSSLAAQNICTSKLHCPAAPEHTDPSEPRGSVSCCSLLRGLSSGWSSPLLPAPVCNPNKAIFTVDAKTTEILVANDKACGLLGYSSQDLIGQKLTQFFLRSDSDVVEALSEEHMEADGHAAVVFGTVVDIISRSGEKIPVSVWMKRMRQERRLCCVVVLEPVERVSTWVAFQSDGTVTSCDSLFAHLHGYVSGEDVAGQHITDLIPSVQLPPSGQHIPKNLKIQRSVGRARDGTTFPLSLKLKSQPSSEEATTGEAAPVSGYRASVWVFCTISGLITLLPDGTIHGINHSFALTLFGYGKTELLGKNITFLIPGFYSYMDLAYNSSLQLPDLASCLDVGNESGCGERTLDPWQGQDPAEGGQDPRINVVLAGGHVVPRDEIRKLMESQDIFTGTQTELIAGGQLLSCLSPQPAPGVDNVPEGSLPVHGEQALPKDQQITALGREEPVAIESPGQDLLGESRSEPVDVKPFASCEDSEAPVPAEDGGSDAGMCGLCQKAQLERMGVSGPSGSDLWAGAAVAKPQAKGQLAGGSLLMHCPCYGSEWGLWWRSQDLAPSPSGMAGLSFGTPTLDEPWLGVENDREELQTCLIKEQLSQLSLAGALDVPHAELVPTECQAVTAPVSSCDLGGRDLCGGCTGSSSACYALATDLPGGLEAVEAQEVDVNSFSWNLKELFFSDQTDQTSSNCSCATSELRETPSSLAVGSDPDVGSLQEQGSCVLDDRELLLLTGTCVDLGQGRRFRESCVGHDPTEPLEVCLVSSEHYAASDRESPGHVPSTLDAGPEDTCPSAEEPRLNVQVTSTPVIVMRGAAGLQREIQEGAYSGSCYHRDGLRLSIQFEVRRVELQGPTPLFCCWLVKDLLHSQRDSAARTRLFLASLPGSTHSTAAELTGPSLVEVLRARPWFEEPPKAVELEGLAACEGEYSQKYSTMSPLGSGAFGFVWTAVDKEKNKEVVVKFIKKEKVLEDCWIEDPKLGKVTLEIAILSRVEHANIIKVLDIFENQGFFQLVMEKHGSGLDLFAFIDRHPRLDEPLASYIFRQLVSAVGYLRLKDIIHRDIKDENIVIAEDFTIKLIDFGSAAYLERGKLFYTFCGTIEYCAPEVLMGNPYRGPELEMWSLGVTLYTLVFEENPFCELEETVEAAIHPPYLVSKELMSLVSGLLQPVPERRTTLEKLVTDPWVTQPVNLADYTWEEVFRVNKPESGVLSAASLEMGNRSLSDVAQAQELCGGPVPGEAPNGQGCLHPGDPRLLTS
Chain of Mitogen-activated protein kinase 10 (Homo sapiens) (P53779 whole entry): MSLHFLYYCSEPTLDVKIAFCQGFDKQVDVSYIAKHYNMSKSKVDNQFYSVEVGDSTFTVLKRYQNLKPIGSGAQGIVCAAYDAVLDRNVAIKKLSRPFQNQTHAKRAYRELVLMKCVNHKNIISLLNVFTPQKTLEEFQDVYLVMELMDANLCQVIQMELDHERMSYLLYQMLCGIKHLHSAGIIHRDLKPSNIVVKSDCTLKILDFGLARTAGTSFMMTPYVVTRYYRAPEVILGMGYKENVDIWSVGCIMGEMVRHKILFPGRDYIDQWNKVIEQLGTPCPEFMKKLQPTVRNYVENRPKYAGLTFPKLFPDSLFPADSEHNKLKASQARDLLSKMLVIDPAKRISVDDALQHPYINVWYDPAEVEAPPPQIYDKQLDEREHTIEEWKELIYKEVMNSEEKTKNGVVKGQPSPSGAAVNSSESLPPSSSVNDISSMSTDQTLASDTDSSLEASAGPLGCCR
Chain of TGF-beta receptor type-2 (Homo sapiens) (P37173 whole entry): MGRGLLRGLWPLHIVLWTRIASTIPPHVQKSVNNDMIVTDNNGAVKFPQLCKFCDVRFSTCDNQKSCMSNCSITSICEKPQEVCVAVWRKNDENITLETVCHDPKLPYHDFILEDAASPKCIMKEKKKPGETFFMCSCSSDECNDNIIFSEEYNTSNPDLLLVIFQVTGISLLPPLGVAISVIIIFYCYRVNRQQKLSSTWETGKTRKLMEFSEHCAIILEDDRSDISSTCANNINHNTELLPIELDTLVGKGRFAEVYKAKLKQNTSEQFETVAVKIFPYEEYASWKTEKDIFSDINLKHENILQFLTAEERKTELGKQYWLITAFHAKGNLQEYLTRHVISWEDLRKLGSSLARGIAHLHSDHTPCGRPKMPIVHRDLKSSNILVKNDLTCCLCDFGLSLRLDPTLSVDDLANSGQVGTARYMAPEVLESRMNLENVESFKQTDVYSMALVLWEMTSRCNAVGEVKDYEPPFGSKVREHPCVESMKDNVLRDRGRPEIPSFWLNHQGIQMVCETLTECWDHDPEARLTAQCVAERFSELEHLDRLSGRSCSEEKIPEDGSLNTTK

With `O=C(N[C@@H](C1CC1)C(F)(F)F)c1cc(-c2cnn3cc(-c4ccc(F)cc4)cnc23)cs1`, in experiment [1], the fold change (FC) was determined as 0. Besides, in [2], the inhibition – broadly, the relative decrease from the control value, in per cent – is 0%.

Take `CNC(=O)c1ccccc1Oc1nc(Nc2cc(OC)c(OC)c(OC)c2)ncc1Br`: the results for the inhibition in experiment [3], in experiment [4] and in experiment [5] were 0%, 0% and 2%, respectively.

For the compound `CC(C)[C@H](NC(=O)c1cc(-c2cnn3cc(-c4ccc(OCCN5CCCCC5)cc4)cnc23)cs1)C(F)(F)F`, the values for the fold change (FC) in [6] and in [7] were 0.15 and 0.01, respectively. The inhibition in experiment [8] and in experiment [9] was 0% each time.
